Measured values as given in ChEMBL document CHEMBL1629459, “Microarray and molecular analyses of the azole resistance mechanism in Candida glabrata oropharyngeal isolates” (2010).
Values after ≈ are worked out from the molar mass of the structure shown.

Assays:
Type in all cases: functional
Nakaseomyces glabratus [1] = test: Antifungal activity against Candida glabrata isolate Cg18R with CgPDR1 L344S mutant
Outline: (§1)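 Fluconazole susceptibility by modified CLSI (NCCLS) broth microdilution. Medium was buffered RPMI with 2% glucose added. Inoculum was 250 cells per well, incubated at 37°C for 48 h. MIC was read as the concentration giving 80% growth reduction (MIC80). Clinical oropharyngeal isolates were cultured on YPD or on minimal medium (yeast nitrogen base plus 2% glucose).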

Nakaseomyces glabratus [2] = test: Antifungal activity against Candida glabrata isolate Cg14R with CgPDR1 N764I mutant; outline: as §1
Nakaseomyces glabratus [3] = test: Antifungal activity against Candida glabrata isolate Cg15S; outline: as §1
Nakaseomyces glabratus [4] = test: Antifungal activity against Candida glabrata isolate Cg22R with CgPDR1 L280F mutant; outline: as §1
Nakaseomyces glabratus [5] = test: Antifungal activity against Candida glabrata isolate Cg12R with CgPDR1 G348A mutant; outline: as §1
Nakaseomyces glabratus [6] = test: Antifungal activity against Candida glabrata isolate Cg4R with CgPDR1 S391L mutant; outline: as §1
Nakaseomyces glabratus [7] = test: Antifungal activity against Candida glabrata isolate Cg2R with CgPDR1 F575L mutant; outline: as §1
Nakaseomyces glabratus [8] = test: Antifungal activity against Candida glabrata isolate Cg3S; outline: as §1
Nakaseomyces glabratus [9] = test: Antifungal activity against Candida glabrata isolate Cg6R with CgPDR1 G943S mutant; outline: as §1
Nakaseomyces glabratus [10] = test: Antifungal activity against Candida glabrata isolate Cg16R with CgPDR1 R772I mutant; outline: as §1
Nakaseomyces glabratus [11] = test: Antifungal activity against Candida glabrata isolate Cg11S; outline: as §1
Nakaseomyces glabratus [12] = test: Antifungal activity against Candida glabrata isolate Cg8R with CgPDR1 W297S; outline: as §1
Nakaseomyces glabratus [13] = test: Antifungal activity against Candida glabrata isolate Cg5S; outline: as §1
Nakaseomyces glabratus [14] = test: Antifungal activity against Candida glabrata isolate Cg1S; outline: as §1
Nakaseomyces glabratus [15] = test: Antifungal activity against Candida glabrata isolate Cg13S; outline: as §1
Nakaseomyces glabratus [16] = test: Antifungal activity against Candida glabrata isolate Cg17S; outline: as §1
Nakaseomyces glabratus [17] = test: Antifungal activity against Candida glabrata isolate Cg7S; outline: as §1
Nakaseomyces glabratus [18] = test: Antifungal activity against Candida glabrata isolate Cg21S; outline: as §1

`OC(Cn1cncn1)(Cn1cncn1)c1ccc(F)cc1F` [FLUCONAZOLE] gave an MIC80 (Nakaseomyces glabratus [1]) of 256 µg/mL (≈ 836 µM), an MIC80 (Nakaseomyces glabratus [2]) of 256 µg/mL (≈ 836 µM) and an MIC80 (Nakaseomyces glabratus [3]) of 16 µg/mL (≈ 52.2 µM). For the same compound, the MIC80 (Nakaseomyces glabratus [4]) was 256 µg/mL (≈ 836 µM), the MIC80 (Nakaseomyces glabratus [5]) was 256 µg/mL (≈ 836 µM) and the MIC80 (Nakaseomyces glabratus [6]) was 256 µg/mL (≈ 836 µM). For the same compound, the MIC80 (Nakaseomyces glabratus [7]) was 128 µg/mL (≈ 418 µM), the MIC80 (Nakaseomyces glabratus [8]) was 32 µg/mL (≈ 104 µM) and the MIC80 (Nakaseomyces glabratus [9]) was 256 µg/mL (≈ 836 µM). The MIC80 (Nakaseomyces glabratus [10]) was 128 µg/mL (≈ 418 µM), the MIC80 (Nakaseomyces glabratus [11]) was 32 µg/mL (≈ 104 µM) and the MIC80 (Nakaseomyces glabratus [12]) was 512 µg/mL (≈ 1670 µM). It also gave an MIC80 (Nakaseomyces glabratus [13]) of 32 µg/mL (≈ 104 µM), an MIC80 (Nakaseomyces glabratus [14]) of 16 µg/mL (≈ 52.2 µM) and an MIC80 (Nakaseomyces glabratus [15]) of 64 µg/mL (≈ 209 µM). The MIC80 (Nakaseomyces glabratus [16]) was 32 µg/mL (≈ 104 µM), the MIC80 (Nakaseomyces glabratus [17]) was 32 µg/mL (≈ 104 µM) and the MIC80 (Nakaseomyces glabratus [18]) was 32 µg/mL (≈ 104 µM).
